Screens (PubChem)
LEDGF integ inh: blockers of LEDGF/p75-dependent integrase strand transfer – biochemical, TR-FRET, high throughput, primary screen. TR-FRET IN-LEDGF/p75 DNA integration, Eu/Cy5. inhibition, % at 3.7 µM. 370,000 tested, 0.64% active;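 active means inhibition above the screen-wide mean plus 3 SD, cut at about 13% in these data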;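 further: signal is the Cy5 over europium emission ratio at 671 and 618 nm; 0% = plate median of compound wells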
DDE Tn7 FP inh: inhibitors of Tn7 peptide binding to fibrin DD(E), primary screen, biochemical, fluorescence polarization, human fibrin, Tn7 probe; Fibrinogen beta chain (Homo sapiens), P02675; FP displacement of FITC-Tn7 peptide from fibrin DD(E); 0% = median of compound wells per plate; inhibition, % at 8.3 µM; 370,000 tested, 0.13% active; AID 720508, 2013;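 active means inhibition above the mean of compounds falling within the control limits plus 3 SD of them, cut at about 14% in these data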;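 further: 0% = plate median of compound wells and 100% = 10 µM Aha-Tn7 peptide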
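Assay system: human fibrin DD(E) protein / Input: 2 µM fibrin DD(E) / Benchmarks: high control of 10 µM Aha-Tn7 peptide / Measured by: fluorescence polarization of the labelled Tn7 tracer / Medium: Tris buffer with calcium and detergent, pH 7.8 / Timing: 10 min compound pre-incubation, 3 h probe incubation at room temperature / Repeats: one replicate per compound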
Tn6 DDE FP: inhibitors of Tn6 peptide binding to fibrin DD(E), primary screen, biochemical, fluorescence polarization, human fibrin, Tn6 probe; Fibrinogen beta chain (Homo sapiens), P02675; Fibrin DD(E) TRITC-Tn6 fluorescence polarization displacement; inhibition, % at 8.3 µM; 370,000 tested, 0.21% active; AID 720509, 2013;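 active means inhibition above a per-campaign cutoff: mean of compounds within control limits plus 3 SD, cut at about 15% in these data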;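 further: 0% = median of all compound wells on the plate and 100% = blocking peptide control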
MBD2 inh: inhibitors of MBD2 binding to methylated DNA, primary screen, biochemical, TR-FRET, DNA-binding domain, human. MBD2 binding to methylated oligonucleotide. AID 686964, 2013. inhibition, % at 4.4 µM. 370,000 tested, 0.31% active. Methyl-CpG-binding domain protein 2 (Homo sapiens), Q9UBB5; in the data active means inhibition above about 13%
Target sequence (Q9UBB5 whole entry, looked up, the tested form may be a part): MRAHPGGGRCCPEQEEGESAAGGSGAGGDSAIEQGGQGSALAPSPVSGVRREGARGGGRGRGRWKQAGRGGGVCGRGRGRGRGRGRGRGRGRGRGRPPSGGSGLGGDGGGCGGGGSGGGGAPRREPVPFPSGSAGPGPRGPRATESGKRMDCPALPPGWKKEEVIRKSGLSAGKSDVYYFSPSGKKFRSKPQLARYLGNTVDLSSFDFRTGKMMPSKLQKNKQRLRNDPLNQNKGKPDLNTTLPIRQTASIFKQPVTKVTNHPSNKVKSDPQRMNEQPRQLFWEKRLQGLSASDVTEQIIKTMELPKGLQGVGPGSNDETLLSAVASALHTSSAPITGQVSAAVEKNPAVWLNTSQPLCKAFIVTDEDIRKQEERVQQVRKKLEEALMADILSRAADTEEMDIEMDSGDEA
TDP2 inh: human TDP2 enzyme inhibitors, primary screen, biochemical, epi absorbance, recombinant enzyme; 370,000 tested, 0.34% active; inhibition, % at 12.8 µM; Tyrosyl-DNA phosphodiesterase 2 (Homo sapiens), O95551; T5PNP hydrolysis, p-nitrophenol absorbance 415 nm;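 active means inhibition above the mean of all tested compounds plus 3 SD, set per campaign, cut at about 25% in these data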;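 further: 0% = DMSO with enzyme and 100% = buffer with substrate but no TDP2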
Target sequence (O95551 whole entry, looked up): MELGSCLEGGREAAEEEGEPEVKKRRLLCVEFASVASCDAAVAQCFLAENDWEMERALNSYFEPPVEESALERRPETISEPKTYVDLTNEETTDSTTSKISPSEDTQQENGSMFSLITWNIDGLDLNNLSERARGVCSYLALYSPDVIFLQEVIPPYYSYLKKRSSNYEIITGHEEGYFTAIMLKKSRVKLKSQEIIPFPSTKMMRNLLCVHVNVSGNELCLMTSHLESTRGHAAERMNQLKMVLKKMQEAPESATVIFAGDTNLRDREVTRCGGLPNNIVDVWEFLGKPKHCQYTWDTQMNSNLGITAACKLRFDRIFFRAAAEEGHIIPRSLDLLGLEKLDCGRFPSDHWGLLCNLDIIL
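Material: recombinant human TDP2; quantity: TDP2 enzyme at 120 nM final; medium: Tris-HCl pH 7.5 with MgCl2; compound: single concentration, 12.8 µM nominal, with 1% DMSO; incubation: 2 h enzyme incubation at 37 °C; signal: epi absorbance; measure: percent inhibition; benchmarks: high control without enzyme, low control DMSO plus TDP2; repeats: singlicate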
UHRF1 binding: UHRF1 methylated DNA binding inhibitors, primary screen, counter-screen for MBD2 inhibitor project, biochemical, TR-FRET, human UHRF1, single concentration. inhibition, % at 4.4 µM. AID 687016, 2013. E3 ubiquitin-protein ligase UHRF1 (Homo sapiens), Q96T88. UHRF1 binding to methylated oligo. 370,000 tested, 0.75% active;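 further: UHRF1 SRA domain binding a hemimethylated CpG hairpin DNA probe; 0% = median of test compound wells and 100% = reference inhibitor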
UHRF1 DNA bind: UHRF1 methylated DNA binding inhibitors, counter-screen for MBD2 inhibitor project, biochemical, TR-FRET, human UHRF1. UHRF1 binding to methylated oligonucleotide. shares compounds with MBD2 inh. 1,000 tested, 25% active. inhibition, % at 4.4 µM;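 further: UHRF1 SRA domain binding a labeled hemimethylated CpG hairpin DNA; 0% = vehicle only and 100% = reference inhibitor with vehicle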
MBD2 DBD conf: inhibitors of MBD2 binding to methylated DNA, confirmation, biochemical, TR-FRET, DNA-binding domain, human | shares compounds with MBD2 inh | TR-FRET MBD2-DBD binding to methylated oligonucleotide | inhibition, % at 4.4 µM | 1,000 tested, 26% active; in the data active means inhibition above about 14%
TDP2 inh conf: human TDP2 enzyme inhibitors, retest, confirmation, biochemical, epi absorbance, recombinant enzyme; 1,100 tested, 22% active; AID 743263, 2014; absorbance read-out; inhibition, % at 12.8 µM; shares compounds with TDP2 inh; in the data active means inhibition above about 25%;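 further: 0% = vehicle with enzyme and 100% = no enzyme buffer only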
IN multimer act: HIV-1 IN multimer formation enhancers, counter-screen for LEDGF/p75 integration inhibitor project, biochemical, TR-FRET; shares compounds with LEDGF integ inh; TR-FRET HIV-1 integrase multimerization; activation, % at 7.7 µM; 2,000 tested, 17% active; AID 1053131, 2014; in the data active means activation above about 8.9%
TR-FRET interf: TR-FRET optical interference artefacts, confirmation, artefact control for LEDGF/p75-dependent integration inhibitor project, biochemical, HIV-1 IN multimerization. AID 1053135, 2014. inhibition, % at 7.7 µM. 2,000 tested, under 10 active. shares compounds with LEDGF integ inh. TR-FRET optical interference counterscreen;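 active means inhibition above the mean over all tested compounds plus 3 SD, which no compound reached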;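 further: 0% = integrase with antibodies and DMSO and 100% = antibodies without integrase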
IN-LEDGF confirm: inhibitors of HIV-1 IN-LEDGF/p75 DNA integration, confirmation, biochemical, TR-FRET; 2,000 tested, 36% active; TR-FRET LEDGF/p75-dependent HIV-1 integration; shares compounds with LEDGF integ inh; AID 1053136, 2014; inhibition, % at 3.7 µM; in the data active means inhibition above about 14%
The depositor's hits bear a star; i = inactive; x = no result given. The list is not random: actives were taken first. Their share in the collection is about 1.9%. Unless noted, no stated cut-off is given here; in the data, active means inhibition above about 21%; inactive means the rest.

SMILES | LEDGF integ inh | DDE Tn7 FP inh | Tn6 DDE FP | MBD2 inh | TDP2 inh | UHRF1 binding | UHRF1 DNA bind | MBD2 DBD conf | IN multimer act | TR-FRET interf | IN-LEDGF confirm | others
COc1cccc(C(c2c(C)[nH]n(-c3ccccc3)c2=O)c2c(C)[nH]n(-c3ccccc3)c2=O)c1OC | 21.0* | 1.3 | 15.0 | 16.7* | 89.2* | 18.0 | 1.9 | 0.6 | 2.7 | -9.6 | -1.9 | TDP2 inh conf=32.2*
O=C(CCCN1C(=O)/C(=C/c2ccco2)SC1=S)Nc1ccccc1C(=O)O | 38.5* | -2.9 | -3.3 | 26.7* | 9.7 | 81.7* | 51.7* | 15.8* | 9.7* | -35.7 | 26.5*
COc1ccc(CC(=O)O/N=C(\N)Cc2cccc3ccccc23)cc1OC | -2.5 | 4.8 | -0.6 | 0.2 | 6.9 | -1.9 | x | x | x | x | x
Cc1[nH]n(-c2ccccc2)c(=O)c1C(c1ccc(O)c([N+](=O)[O-])c1)c1c(C)[nH]n(-c2ccccc2)c1=O | 38.3* | -4.3 | 1.9 | 14.7* | 88.7* | 15.2 | 1.8 | -4.4 | 3.7 | -18.8 | -4.1 | TDP2 inh conf=9.3
COC(=O)[C@@]12CCCCC=C1N(CCc1ccc(Cl)cc1)C(=O)[C@H]2CC(=O)NCCc1ccccc1OC | -1.1 | 7.8 | -2.5 | 4.9 | 4.1 | -0.4 | x | x | x | x | x
c1coc(-c2nnc3sc(Cc4cccs4)nn23)c1 | 38.2* | -1.4 | -2.4 | 18.7* | -15.3 | 71.3* | 8.0 | 8.8 | 5.5 | -27.7 | 17.6*
COc1cccc(C(c2c(C)[nH]n(-c3ccccc3)c2=O)c2c(C)[nH]n(-c3ccccc3)c2=O)c1O | 23.2* | 9.1 | -3.5 | 20.8* | 80.0* | 21.0* | -3.8 | -0.1 | 5.5 | -27.4 | 6.7 | TDP2 inh conf=6.0
O=C(O)c1cc(O)c2c(c1)[C@H]([C@H]1c3cc(C(=O)O)cc(O)c3C(=O)c3c(O[C@@H]4O[C@H](CO)[C@@H](O)[C@H](O)[C@H]4O)cccc31)c1cccc(OC3O[C@H](CO)[C@@H](O)[C@H](O)[C@H]3O)c1C2=O (some centres undefined) | 81.6* | 4.5 | -37.7 | 33.0* | 45.9* | 73.4* | 89.5* | 93.9* | 73.7* | -261.3 | 80.1* | TDP2 inh conf=51.1*
O=C(C1CC(=O)N(C2CCCC2)C1)N1CCN(c2ccccc2F)CC1 (centres undefined) | 0.0 | 4.1 | 1.1 | -3.1 | -13.0 | 1.3 | x | x | x | x | x
COC(=O)[C@]12C[C@H](CC(=O)N3CCCCC3)C(=O)N(Cc3ccccc3)C1=C[C@H](C1CCCC1)O[C@@H]2C | 0.4 | -1.8 | 8.2 | -4.3 | 4.4 | -1.1 | x | x | x | x | x
O=C(CCN1C(=O)/C(=C/c2ccco2)SC1=S)Nc1ccc(O)cc1C(=O)O | 78.1* | 1.3 | -11.2 | 68.4* | 26.9* | 94.6* | 37.9* | 8.2 | 19.3* | -97.6 | 46.0* | TDP2 inh conf=-4.3
CCc1ccccc1NC(=O)CCS(=O)(=O)c1ccc(OC)cc1 | 15.7* | 3.0 | -3.6 | 40.5* | 2.3 | 75.0* | 13.0 | 3.5 | 3.2 | -11.4 | -1.2
C=CCNC(=S)N(C)[C@H]1C[C@H]2c3cc(-c4ccccc4C)ccc3CCN2C[C@H]1[C@H](C)O | -0.2 | 6.4 | 1.9 | 10.1 | 3.8 | 8.9 | x | x | x | x | x
CN1CCCc2cc(C=O)ccc21 | 1.3 | 1.3 | 0.6 | -7.3 | 3.9 | -2.2 | x | x | x | x | x
COc1ccc(OC)c(N2C(=O)[C@@H]3C(c4ccccc4Cl)=NO[C@@H]3C2=O)c1 | 22.9* | -5.2 | 10.4 | 25.6* | -5.2 | 66.9* | 38.2* | 18.0* | 4.0 | -20.0 | 26.0*
CCc1cc(=O)oc2cc(C)c(CN3CCCC3)c(O)c12 | 34.6* | -4.3 | -6.4 | 14.6* | -7.1 | 32.4* | 16.1 | 10.9 | 6.0 | -30.4 | 39.7*
O=C(CSc1nnc(-c2ccccn2)n1-c1ccccc1)Nc1ccc(OCc2ccccc2)cc1 | -6.5 | 3.9 | -2.6 | 0.0 | -10.2 | 3.6 | x | x | x | x | x
CC(C)(CS(=O)(=O)[O-])NC(=O)CC[N+](C)(C)CCO | 39.4* | 1.8 | 0.5 | 53.5* | -1.5 | 91.6* | 95.1* | 84.6* | 122.2* | i | 37.8*
COc1ccccc1-c1ccc(/C=C2\C=CC(=O)O2)o1 | 43.9* | -3.8 | -3.9 | 15.0* | 6.5 | 26.8* | 7.7 | 1.0 | 1.8 | -6.4 | 11.4
COC(=O)[C@H](Cc1ccccc1)NP(=O)(OC)[C@@H](C)NC(=O)OCc1ccccc1 (some centres undefined) | -0.1 | 3.5 | -2.7 | 0.1 | -0.1 | -1.2 | x | x | x | x | x
C=CCN=C1NC(c2cccc(Cl)c2)C(C(=O)OC)=C(C)N1Cc1ccc(C(F)(F)F)cc1 (centres undefined) | -1.7 | 8.1 | 7.7 | -7.3 | 5.9 | 0.9 | x | x | x | x | x
